The sample as a whole holds a higher share of hits than the screen did.
ABCB1 block = inhibitors of human ABCB1 transporter, ABCG2 counter-screen; P08183; CCRF-Adr cells, JC-1 efflux, flow cytometry; inhibition, % at 6.6 µM; 190,000 tested, 0.067% active; AID 1326; in the data active = inhibition above about 40%;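 also: 0% = vehicle and 100% = reference inhibitor; higher value means more JC-1 retained so stronger ABCB1 efflux block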
Biofilm kill mix = mixtures killing C. albicans biofilm; C. albicans biofilm persisters + clotrimazole, fluorescence viability; primary screen in compound mixtures of four per well; inhibition, % at 7.6 µM; 120,000 tested, 0.02% active;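 active = inhibition above 30.3% in the primary screen of four-compound pools, then above 30% when the compound was retested; inconclusive = passed the primary limit but could not be retested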;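 also: compounds exposed to preformed 24 h biofilms for 48 h; 0% = untreated biofilm control and 100% = clotrimazole plus chlorhexidine kill blank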
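Test system: C. albicans CAF4-2 wild-type biofilms; buffer or medium: RPMI/MOPS medium, pH 7.0; schedule: 24 h biofilm formation, then 48 h compound exposure, 37 °C; detection: Alamar Blue fluorescence; measure: percent inhibition of biofilm viability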
zfTRPN1 agonist = activates the zebrafish TRPN1 channel; activation, % at 3 µM; HEK293 zebrafish TRPN1-YFP, Fluo-8 calcium fluorescence; 100% = response to 87 µM carbachol; 220,000 tested, 0.18% active;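 active = activation above its plate's cutoff, the mean activation of test wells on that plate plus 3 SD, cut at about 19% in these data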;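 also: 0% = DMSO alone and 100% = 87 µM carbachol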
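System: zebrafish TRPN1-YFP in HEK293 cells / Dosing: 3 µM single point / Timing: dye loading 1 h at 37 °C, then 30 min room temperature / Signal: Fluo-8 calcium fluorescence, excitation 470-495 nm, emission 515-575 nm / Read-out basis: percent activation from peak over basal fluorescence ratio, control-normalized / Control set: high carbachol 87 µM, low DMSO alone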
TRPML3 agonist = agonists of human TRPML3 channel; HEK293 TRPML3-YFP, Fluo-8 calcium fluorescence; 100% = the carbachol control signal; Q8TDD5; activation, % at 3 µM; 220,000 tested, 0.29% active;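 active = activation above its plate's cutoff, the mean activation of the plate's test wells plus 3 SD, cut at about 12% in these data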;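 also: 0% = DMSO only wells and 100% = carbachol wells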
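Test system: TRPML3-YFP stable HEK293 cells. Doses: single point at 3 µM. Incubation: dye loading 1 h 37 °C then 30 min ambient, 125 s read. Signal: Fluo-8 calcium dye fluorescence, ex 470-495, em 515-575 nm. Measure: percent activation from peak-to-basal fluorescence ratio, scaled between DMSO and carbachol.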
ROMK mod = human ROMK K+ channel modulation, primary screen; P48048; Tet-inducible ROMK, thallium flux fluorescence; actives lie on both sides; B-score at 10 µM; 130,000 tested, 2% active;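 active = signal ratio slope over the read window, or its plate-corrected B-score, at least 3 SD from the plate mean, either direction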;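 also: B-score of the F/F0 ratio slope over 7 to 12 s after thallium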
ABCG2 inh = blocks JC-1 efflux by human ABCG2 transporter | Q9UNQ0 | IgMXP3 cells, flow cytometry | inhibition, % at 6.6 µM | 190,000 tested, 0.1% active;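 active = inhibition above 80%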;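 also: 0% = DMSO and 100% = nicardipine control wells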
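Times: 10 min at 25 °C | Test system: Two drug-resistant human cell lines, ABCG2 and ABCB1 | Quantity: 3 million cells/mL final, two lines in 1:1 ratio | Signal: Flow cytometry, 530 nm JC-1 signal | Dosing: Compound at 6.6 µM | Controls: Nicardipine and DMSO wells | Reagent: JC-1 as fluorescent efflux pump substrate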
ROMK hit retest = human ROMK channel modulation, retest confirmation | ROMK thallium flux, fluorescence ratio; active compounds read low | shares compounds with ROMK mod | 3,000 tested, 54% active | normalized thallium flux (F/F0 slope) at 10 µM | AID 1917;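 active = Flux at 10 µM at least 3 SD below or above vehicle control mean in one or both replicates; inconclusive = no clear call, values can overlap the other calls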
* = called active by the depositor; u = inconclusive; x = no result given.

SMILES	ABCB1 block	Biofilm kill mix	zfTRPN1 agonist	TRPML3 agonist	ROMK mod	ABCG2 inh	ROMK hit retest
O=C(CSc1nnc(Cc2cccs2)n1Cc1ccco1)Nc1ccc(Br)cc1	0	x	0	0	-2.9*	1	u
O=c1c(Cl)c(O)c2cccc3c4ccccc4n1c23	-4	-2	-2	0	0.1	-4	0.085
CCOC(=O)CNC(=O)c1ccc2[nH]c3ccccc3c2c1	1	8	1	1	0.22	7	x
COc1ccc(S(=O)(=O)N2CCCCCC2)cc1N	4	17	0	1	0.033	3	x
CNC(=O)c1nn(-c2ccc(Cl)cc2)ccc1=O	-3	x	-1	0	x	-3	x
CN1CCN(c2ccc(CNS(=O)(=O)Cc3cccc(C(F)(F)F)c3)cc2)CC1	x	17	10	5	x	x	x
CCn1c(C)c(P(c2ccccc2)c2ccccc2)[n+]2ccccc12	0	25	-1	-1	-0.21	1	x
CC(C)CNC(=O)c1nc(-c2ccccc2)n(-c2ccccc2)n1	2	x	-1	-1	x	14	0.074
CO/N=C/CC(=O)c1cnc(-c2ccc(Cl)cc2)s1	0	13	0	0	0.013	5	x
CCOc1cccc(NC(=O)/C(C#N)=C/c2cccnc2)c1	x	13	2	1	x	x	0.035*
COc1cccc(C(=O)C2CCCN(C(=O)c3cccc(C#CC(C)(C)O)c3)C2)c1 (centres undefined)	0	5	-1	2	1.7*	-1	0.079
CCN(CC)c1ccc(/C=N/NC(=O)c2ccc3nc[nH]c3c2)cc1	x	12	1	0	x	x	0.076
Cc1cc(Cl)c(S(=O)(=O)N2CCN(c3ccc(F)cc3)CC2)cc1OCC(=O)NC1CCCCC1	4	x	2	2	-4.3*	5	0.063*
O=C(O)CCNC(=O)CCCn1nnc2ccccc2c1=O	x	5	0	0	0.48	x	x
CCCn1c(=O)c2c(C(=O)OCC)cc(-c3ccco3)nc2n(CCC)c1=O	2	x	0	0	-3.8*	10	0.064*
CCOc1ccc(C(=O)NC(=S)Nc2cccc(NC(=O)c3ccco3)c2)cc1[N+](=O)[O-]	0	17	0	0	x	-2	x
Cc1ccc(NS(=O)(=O)c2ccc(N3C(=O)CCC3=O)cc2)cc1	0	x	1	1	-0.6	0	x
c1ccc(CCNc2nc(-c3ccncc3)nc3ccccc23)cc1	x	29	-2	2	x	x	x
O=C(Nc1ccccc1)OC1CCC2CC1CCC2OC(=O)Nc1ccccc1 (centres undefined)	1	-2	5	2	0.062	7	x
Cc1nc(-c2cccc(NS(=O)(=O)c3cccc4ccccc34)c2)cs1	0	x	0	0	0.042	1	x
Cc1nnc2sc(-c3cccc4ccccc34)nn12	0	x	-1	-1	-5.2*	1	0.054*
CCC(c1nnnn1Cc1ccc(F)cc1)N1CCN(C2CCCCC2)CC1 (centres undefined)	0	x	0	0	-3*	1	u
COc1ccccc1Nc1nnc(C)c(=O)[nH]1	-1	x	0	2	3*	0	0.077
O=C(c1ccco1)N1c2ccccc2Sc2ccccc21	1	x	-3	-1	x	41	x
CN(C)CCN(Cc1cc2cc3c(cc2[nH]c1=O)OCO3)C(=S)NCC1CCCO1 (centres undefined)	0	25	2	1	0.29	-2	x
COCCCn1c(C)nc2c(c1=O)c1nc3ccccc3nc1n2CCc1ccccc1	2	x	-1	0	-4*	7	0.05*
C=CCOC(=O)C(C#N)c1nc2ccccc2nc1N1CCN(Cc2ccc3c(c2)OCO3)CC1 (centres undefined)	14	x	0	0	-3.2*	8	0.063*
